Experimental data as given in PubChem BioAssay AID1448 (The Scripps Research Institute Molecular Screening Center, 2008).
About 630 (0.29%) of roughly 220,000 compounds were called active.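 How the source made its calls: active means activation above its plate's cutoff, the mean activation of the plate's test wells plus 3 SD (cut at about 12% in these data); inactive means the rest.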 The full list was thinned out, with actives kept by preference.

Each compound was assayed against Mucolipin-3 (Homo sapiens) (UniProt Q8TDD5) (assay: activators of mucolipin-3 cation channel – cell-based, HEK293 TRPML3-YFP, Fluo-8 calcium fluorescence, 3 µM, primary screen (AID 1448;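 further: 0% = DMSO only wells and 100% = carbachol wells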)). Conditions: at 3 µM, stronger effect = higher value, 100% = the carbachol control signal.
Chain of Mucolipin-3 (Homo sapiens) (Q8TDD5 whole entry, looked up): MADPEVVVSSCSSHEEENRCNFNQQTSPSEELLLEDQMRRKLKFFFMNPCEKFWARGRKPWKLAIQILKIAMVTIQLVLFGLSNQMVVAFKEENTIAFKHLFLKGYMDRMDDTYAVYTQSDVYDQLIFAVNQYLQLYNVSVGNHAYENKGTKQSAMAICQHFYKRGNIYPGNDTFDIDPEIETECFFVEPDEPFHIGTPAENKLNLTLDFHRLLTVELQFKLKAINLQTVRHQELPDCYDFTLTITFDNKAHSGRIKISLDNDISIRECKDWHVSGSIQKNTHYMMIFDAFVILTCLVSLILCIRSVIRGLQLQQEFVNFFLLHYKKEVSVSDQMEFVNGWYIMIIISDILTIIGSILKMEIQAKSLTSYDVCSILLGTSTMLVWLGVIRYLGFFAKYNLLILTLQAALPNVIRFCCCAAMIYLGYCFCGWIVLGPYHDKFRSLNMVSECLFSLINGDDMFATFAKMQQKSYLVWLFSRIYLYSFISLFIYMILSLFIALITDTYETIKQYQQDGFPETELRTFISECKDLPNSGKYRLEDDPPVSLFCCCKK
Method in brief: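 Test system: HEK293 cells stably carrying human TRPML3-YFP; Doses: single dose, 3 µM final nominal compound, 0.3% DMSO final; Schedule: dye loading 1 h 37 °C then 30 min ambient, 125 s read; Technique: Fluo-8 calcium fluorescence; Benchmarks: high control carbachol 87 µM, low control DMSO.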
With CCN(CC)S(=O)(=O)c1cc([N+](=O)[O-])ccc1N=Nc1c(O)n(C)c2ccccc12 the activation was 0.98% (inactive).
COc1ccc(S(=O)(=O)N2CCOCC2)c(C)c1C was tested, and the activation was 0.66% (inactive).
With O=S(=O)(Nc1ccccc1N1CCOCC1)c1ccc(Cl)s1 the activation was 98.9% (active).
For N#C/C(=C/c1ccc(-c2ccccc2[N+](=O)[O-])o1)C(=O)NCCN1CCCCC1, the activation was -0.32% (inactive).
In the case of CCN1/C(=C\c2ccc3ccccc3[n+]2CC)Sc2cc(C)ccc21, the activation is reported as 16.6% (active).
In the case of Cc1cc(C)cc(C(=O)NCC(=O)OCC(=O)N2CCCCC2)c1, the activation is reported as 0.67% (inactive).
O=C(CSc1nnc2n1CCCN2)c1ccccc1 was tested, and the activation was 0.51% (inactive).
Cc1nnc(N/N=C/C2CC=CCC2)[nH]c1=O (stereo not drawn) was tested, and the activation was 1.13% (inactive).
In the case of CC1=CC2=NC(=O)/C(=C/c3coc4ccccc4c3=O)C(=N)N2O1, the activation is reported as 18.6% (active).
In the case of COCCNC(=O)C(OC(=O)c1cccs1)c1ccc(F)cc1 (stereo not drawn), the activation is reported as 0.35% (inactive).
In the case of COc1cccc(CC(=O)N2CCCC(CCC(=O)N3CCN(c4ccccn4)CC3)C2)c1 (stereo not drawn), the activation is reported as 2.9% (inactive).
With CCOc1ccc(Br)cc1S(=O)(=O)N1CCC(C(=O)O)CC1 the activation was 1.07% (inactive).
With COc1ccccc1Cn1c(C)nnc1-c1cnn(C)c1N the activation was -0.66% (inactive).
COc1ccc(OC)c(NC(=S)N2CCc3ccccc3C2)c1 was tested, and the activation was -0.32% (inactive).
CCC(C)(C)c1ccc(OCC(=O)N(C)C)c(C(C)(C)CC)c1 was tested, and the activation was 0.49% (inactive).
With CC(C)(C)OC(=O)N1CCC(NC(=O)c2[nH]cnc2C(=O)N[C@@H](Cc2ccccc2)C(=O)OCc2ccccc2)CC1 the activation was 0.25% (inactive).
In the case of O=C(O)C(c1ccccc1)C1(O)CCCCC1 (stereo not drawn), the activation is reported as 1.12% (inactive).
With CCCC(=O)Nc1ccc2c(c1)nc(CCNC(=O)c1ccco1)n2C the activation was 0.81% (inactive).
For S=c1nc(C23CC4CC(CC(C4)C2)C3)nc2sccn12, the activation was 0.26% (inactive).
For Cn1cccc1/C=N/NC(=O)c1ccc(OC(F)(F)C(F)F)cc1, the activation was 0.29% (inactive).
For Cc1nc2sc(C(=O)c3ccccc3)c(N)c2c2c1CCCC2, the activation was -0.35% (inactive).
In the case of Cc1ccc(OCC(=O)Nc2ccccc2Sc2ccc(Cl)cc2)c([N+](=O)[O-])n1, the activation is reported as 0.1% (inactive).
COCCNC(=S)N1CCN(C)CC1 was tested, and the activation was 0.99% (inactive).
With NS(=O)(=O)c1ccc(NC(=O)COC(=O)c2c3c(nc4ccccc24)/C(=C\c2ccc4c(c2)OCO4)CCC3)cc1 the activation was 24% (active).
With COc1ccccc1N(CC(=O)N1CCCCC1)S(=O)(=O)c1ccccc1 the activation was 162% (active).
With O=C(NNC(=S)NCc1ccco1)C(c1ccccc1)c1ccccc1 the activation was 0.93% (inactive).
COCCNc1nc2nonc2nc1N1CCCC1c1nccs1 (stereo not drawn) was tested, and the activation was 0.19% (inactive).
For CCS(=O)(=O)Nc1ccc(C2=NN(C(C)=O)C(c3cccs3)C2)cc1 (stereo not drawn), the activation was 0.2% (inactive).
With O=c1[nH]c2c(c(=O)n1Cc1ccccc1)CCC2 the activation was 0.43% (inactive).
In the case of Cc1ccccc1-n1nc(C)c2c1N=C1C(Cl)=CC(Cl)=CN1C2c1ccc(C(=O)O)cc1 (stereo not drawn), the activation is reported as 0.62% (inactive).
With COc1ccc(-c2cn(-c3ccc(OC)cc3)c(=S)[nH]2)cc1 the activation was 0.32% (inactive).
In the case of c1ccc2c(CSCc3nc4ccccc4[nH]3)cccc2c1, the activation is reported as 0.61% (inactive).
With CCn1c(CSc2ncccn2)nnc1SCC(=O)N1c2ccccc2CC1C (stereo not drawn) the activation was -0.71% (inactive).
In the case of CC(=O)OC(C)C[N+](C)(C)C (stereo not drawn), the activation is reported as 78.4% (active).
With CN(Cc1cc2cc(F)ccc2[nH]1)Cc1nc(-c2cnccn2)no1 the activation was 0.76% (inactive).
With O=C(NCCc1c[nH]c2ccccc12)C(=O)NCC1CCCO1 (stereo not drawn) the activation was 0.08% (inactive).
With CCN(CC)S(=O)(=O)c1ccc2c3c(cccc13)C(=O)S2 the activation was 12.9% (active).
With O=C(Cc1c(F)cccc1Cl)Nc1ncc([N+](=O)[O-])s1 the activation was 10.9% (inactive).
CCOc1cc(/C=C(\C#N)c2nc(-c3cccs3)c(NC(C)=O)s2)ccc1O was tested, and the activation was 9.68% (inactive).
COc1cc(/C=C(\C#N)c2nc3c(s2)CC(C)CC3)ccc1O (stereo not drawn) was tested, and the activation was 12.4% (active).
With O=C(CC(O)(C(F)(F)F)C(F)(F)F)Nc1ccc(Cl)c(Cl)c1 the activation was 17.3% (active).
In the case of Cc1cccc(NC(=O)CN2C(=O)c3ccccc3C2=O)c1C, the activation is reported as 1.15% (inactive).
Cc1cc(C)nc(/N=C2\NC(=O)CC(C(=O)O)N2c2ccc(Cl)cc2Cl)n1 (stereo not drawn) was tested, and the activation was 0.53% (inactive).
CC(C)CN(CC(C)C)CC(O)CN(c1ccccc1)S(=O)(=O)c1ccccc1[N+](=O)[O-] (stereo not drawn) was tested, and the activation was -1.13% (inactive).
O=C(Nc1ccccc1N1CCOCC1)c1csc2c1CCCC2 was tested, and the activation was -1.45% (inactive).
For COc1ccc(C(=O)N/N=c2\oc3ccccc3cc2C(N)=O)cc1, the activation was 0.85% (inactive).
Cn1c2c(c(=O)n(C)c1=O)C(c1cccc(F)c1)C(C#N)=C(N)O2 (stereo not drawn) was tested, and the activation was 0.03% (inactive).
In the case of Cc1cccc(C)c1N1CCN(S(=O)(=O)N2CCCCC2)CC1, the activation is reported as 57.5% (active).
Cc1cccc(C)c1N1CCN(S(=O)(=O)N2CCOCC2)CC1 was tested, and the activation was 1.69% (inactive).
CCN1/C(=C/c2ccc3ccc(C)cc3[n+]2CC)Sc2ccccc21 was tested, and the activation was 12.7% (active).
In the case of NS(=O)(=O)c1ccc(NC(=O)COC(=O)c2ccc(Cl)nc2)cc1, the activation is reported as 0.29% (inactive).
CC(C)n1c(CN2CCN(Cc3ccccc3)CC2)nc2ccccc21 was tested, and the activation was 0.13% (inactive).
In the case of CCCC(=O)Nc1cccc(NC(=S)NC(=O)C(C)Oc2ccc(Cl)cc2Cl)c1 (stereo not drawn), the activation is reported as 0.1% (inactive).
For Cc1ccc(NC(=O)CN(C)CC(=O)Nc2cccc(F)c2)cc1[N+](=O)[O-], the activation was 4.13% (inactive).
CCN(CC)S(=O)(=O)c1ccc(C)c(NC(=O)COc2ccc(Br)cc2Cl)c1 was tested, and the activation was 0.13% (inactive).
For CCCN(C(=O)CSc1nnnn1C)c1c(N)n(Cc2ccccc2)c(=O)[nH]c1=O, the activation was -0.23% (inactive).
In the case of Cc1[nH]c2c(C(=O)N3CCCC(CCC(=O)NCc4ccccc4F)C3)cccc2c1C (stereo not drawn), the activation is reported as -0.04% (inactive).
In the case of O=C(NC(Nc1nc2ccc([N+](=O)[O-])cc2s1)(C(F)(F)F)C(F)(F)F)c1ccccc1, the activation is reported as 13% (active).
For COC(=O)CCC(=O)N1CCCC(CO)(Cc2ccccc2)C1 (stereo not drawn), the activation was 0.26% (inactive).
In the case of COc1ccc(CNC(=O)CN(Cc2ccc(Cl)cc2)S(C)(=O)=O)cc1, the activation is reported as 0.83% (inactive).
In the case of Cc1ccccc1C(=O)NNC(=O)CN1C(=O)c2ccccc2C1=O, the activation is reported as 1.17% (inactive).
For COc1cc(-c2cc(C(=O)OCC(=O)Nc3ccc4c(c3)OCO4)c3ccccc3n2)cc(OC)c1OC, the activation was -0.31% (inactive).
With COc1ccc(OCCCn2cccc2/C=C2/C(=N)N3OC(C)=CC3=NC2=O)cc1 the activation was 1.97% (inactive).
In the case of CC(NC(=O)C(C)(C)C)C(c1cccs1)N1CCN(Cc2ccccc2)CC1 (stereo not drawn), the activation is reported as -0.4% (inactive).
With O=C(CN1CCN(c2nc(-c3ccccc3)cs2)CC1)NCc1ccc2c(c1)OCO2 the activation was 0.02% (inactive).
COc1ccc(-c2noc(CN(C)S(=O)(=O)c3ccc(C)cc3)n2)cc1 was tested, and the activation was 138% (active).
With COc1ccc(/C=N/NC(=O)C(C)N(c2ccc(OC)cc2)S(C)(=O)=O)cc1 (stereo not drawn) the activation was 0.53% (inactive).
With CCN(CC)C(=O)CC1(c2ccccc2OC)CCOC(C(C)C)C1 (stereo not drawn) the activation was 17.3% (active).
CCOc1cc(/C=C2/C(=N)N3OC(C)=CC3=NC2=O)ccc1OC was tested, and the activation was 0.9% (inactive).
With O=S(=O)(c1cccc2nonc12)N1CCN(c2cccc(Cl)c2)CC1 the activation was 0.52% (inactive).
For COc1cccc(NC(=O)CN2CCN(c3nc(-c4cccc(OC)c4)cs3)CC2)c1, the activation was 0.54% (inactive).
For NS(=O)(=O)c1ccc(NC(=O)COC(=O)c2cc3ccccc3oc2=O)cc1, the activation was 0.31% (inactive).
CC(C)Cc1nc(Cl)c(C#N)c2c1CCC2 was tested, and the activation was -0.84% (inactive).
In the case of O=C(CC(=O)Nc1ccc(Cl)c(Cl)c1)N/N=C/c1ccc(O)cc1, the activation is reported as 0.24% (inactive).
CC(=O)c1ccc(-c2ccc(Cn3c(C)nc4cc(N)c(C)nc43)cc2)cc1 was tested, and the activation was 0.69% (inactive).
For CCCCCCCCCCOC(=O)C[N+](C)(C)CC1CCCCC1O (stereo not drawn), the activation was -0.99% (inactive).
CCCCC(=O)NNC(=S)NC(=O)C(c1ccccc1)c1ccccc1 was tested, and the activation was 74.5% (active).
In the case of CCN(CC)c1ccc2cc(C(N)=O)/c(=N\NC(=O)c3ccncc3)oc2c1, the activation is reported as 22.1% (active).
CC(C)C(=O)Nc1cccc(NC(=S)NC(=O)C(c2ccccc2)c2ccccc2)c1 was tested, and the activation was 1.07% (inactive).
For Cc1ccc(O)c(NC(=O)COc2cc(C)ccc2C)c1, the activation was 0.83% (inactive).
In the case of COc1cccc2c(=O)n(CC(=O)N3CCCCCC3)ccc12, the activation is reported as 0.82% (inactive).
With CCCc1nnc(SCC(=O)N2C(C)CCCC2C)n1CC (stereo not drawn) the activation was 20.2% (active).
With O=[N+]([O-])/C=C1\CCCCCN1 the activation was 0.64% (inactive).
With C/C(=N\Nc1nc(N2CCOCC2)nc(N2CCOCC2)n1)c1ccc([N+](=O)[O-])cc1 the activation was 0.78% (inactive).
With O=C(CSc1nc2ccc(Nc3nc(N4CCOCC4)nc(N4CCOCC4)n3)cc2s1)NCc1ccco1 the activation was 0.56% (inactive).
With CCOC(=O)CC1C(=O)NCCN1c1nc2c(C)cccn2c(=O)c1/C=C1\SC(=S)N(C(C)CC)C1=O (stereo not drawn) the activation was 11.9% (active).
With Cc1ccc(N2C(=O)C3CC3C2=O)cc1 (stereo not drawn) the activation was 0.72% (inactive).
For Nc1scc[n+]1Cc1cccc2cccnc12, the activation was 0.56% (inactive).
With O=C(c1cccc(F)c1)N1CCN(c2ccc([N+](=O)[O-])c3cccnc23)CC1 the activation was 0.25% (inactive).
With O=C(NCc1cccnc1)C(=O)Nc1nc(-c2ccccc2)cs1 the activation was 0.51% (inactive).
With CCn1c(CSc2nc(C)cc(C)n2)nnc1SCC(N)=O the activation was 0.87% (inactive).
In the case of COc1ccc(C2(CNC(=O)C(c3ccccc3)c3ccccc3)CCOCC2)cc1OC, the activation is reported as 0% (inactive).
With CCOC(=O)C1=C(NC(=S)NC(=O)c2ccccc2)c2ccccc2CC1(C)C the activation was 43.3% (active).
